Reference: PMC8112392 (Science signaling, 2021)
Entries after “also recorded” stand apart in the source; their conditions may differ. Like-named read-outs stand apart in the source and are kept apart here.

Columns and labels:
C. jejuni 11168-O [1] = assay: μ-Slide chemotaxis cell enumeration assay; assay type: cell-based; details: 10 mM chemoeffector
Summary of the method: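 Wild-type, Δtlp10LBD and complemented strains are harvested from MHA plates into PBS, adjusted to OD600 1 and mixed 1:1 (vol:vol) with 1% LMT. The opposite μ-Slide reservoir holds chemoeffector (final 10 mM) in LMT (final 0.35%). Slides are incubated 3 h at 42°C, microaerobic. Cells in the chemoeffector reservoir are enumerated by viable count. Three biological repeats are run, each in triplicate.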

Tlp10^LBD N120A = Tlp10^LBD N120A (Campylobacter jejuni, UniProt Q0PCA6, N120A); assay: biochemical; assay type: binding, C. jejuni
Tlp10^LBD wild type [2] = molecular target: T1, Tlp10^LBD wild type (Campylobacter jejuni, UniProt Q0PCA6); assay: biochemical; assay type: binding; details: for Kd: SPR, n = 3; for SPR: binding to Tlp10^LBD by SPR
Tlp10^LBD Y70A = Tlp10^LBD Y70A (Campylobacter jejuni, UniProt Q0PCA6, Y70A); assay: biochemical; assay type: binding, C. jejuni
Tlp10^LBD N115A = Tlp10^LBD N115A (Campylobacter jejuni, UniProt Q0PCA6, N115A); assay: biochemical; assay type: binding, C. jejuni
Tlp10^LBD wild type [3] = molecular target: T1, Tlp10^LBD wild type; assay type: binding; details: competition SPR, compounds at 10x KD
[4] = test system: C. jejuni 11168-O adherence to Caco-2, HCT116 and HCT116MUC1 cells; assay: Adherence of C. jejuni to cultured human cells with glycan competition; assay type: cell-based; details: 11168-O wild-type and Δtlp10^LBDc strains, 5 mM glycan
Tlp10^LBD = assay: Glycan and small molecule array binding of purified Tlp10 LBD; parameters: species or system C. jejuni; details: for array: binding to Tlp10^LBD on glycan / small molecule array; for interaction of Tlp10^LBD with complex glycans: glycan array
Tlp10^LBD H193A = Tlp10^LBD H193A (Campylobacter jejuni, UniProt Q0PCA6, H193A); assay: biochemical; assay type: binding, C. jejuni
C. jejuni 11168-O [5] = assay type: cell-based; details: nutrient-depleted chemotaxis assay, 2 mM ligand
C. jejuni 11168-O [6] = assay: μ-Slide chemotactic cell migration visualisation; assay type: cell-based; details: time-lapse imaging, 10 mM ligand
Summary of the method: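 Wild-type, Δtlp10 and complemented C. jejuni 11168-O cells are FITC-labelled. In a μ-Slide, the left reservoir holds bacterial suspension, and the right reservoir and transition zone hold PBS. Once cells near the transition zone, isoleucine or arginine is added to the right reservoir (final 10 mM). In the sequential test, arginine is added at 20 sec after partial migration toward isoleucine. Migration is recorded by time-lapse video at 40× magnification.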

C. jejuni 11168-O [7] = assay: Biofilm assay; assay type: cell-based; details: 10 mM galactose
[8] = KD Tlp10^LBD Wild-type, Table 2, mean ± s.d.
[9] = KD, wild-type Tlp10^LBD, mean ± SD
[10] = read-out: KD Tlp10^LBD N120A, SPR, mean ± s.d., n = 3
[11] = read-out: KD Tlp10^LBD Wild-type, Table 2, mean ± s.d.
[12] = read-out: KD Tlp10^LBD Y70A, SPR, mean ± s.d., n = 3
[13] = read-out: KD Tlp10^LBD N115A, SPR, mean ± s.d., n = 3
[14] = read-out: KD Tlp10^LBD H193A, SPR, mean ± s.d., n = 3

Row | Molecule | migration of Δtlp10^LBD cells toward ligand compared with wild-type (C. jejuni 11168-O [1]) | Kd (Tlp10^LBD N120A) [µM] | Kd (Tlp10^LBD wild type [2]; [8]) [µM] | Kd (Tlp10^LBD wild type [2]; [9]) [µM] | SPR (Tlp10^LBD wild type [2]) | Kd (Tlp10^LBD Y70A) [µM] | Kd (Tlp10^LBD N115A) [µM] | ligand-binding site on Tlp10^LBD (Tlp10^LBD wild type [3]) | array (Tlp10^LBD) | Kd (Tlp10^LBD H193A) [µM] | Tlp10-mediated chemotactic response type (C. jejuni 11168-O [5]) | migration of Δtlp10^LBD strain towards ligand compared to wild-type (C. jejuni 11168-O [5]) | further results
1 | C[C@H](O)[C@@H](O)[C@@H](O)[C@H](O)C=O [fucose] | decreased | 19.2 ± 4 | 30 ± 4.1 | 30 ± 4.1 | + | 34 ± 7 | 22 ± 2 | site B | + | 28 ± 3 | attractants |  | Tlp10-mediated chemotactic response type (C. jejuni 11168-O [1]): attractant response; effect on adherence to all cell lines tested [4]: suppressed the adherence; also recorded: less effective than that by galactose
2 | rhamnose | No significant differences |  |  |  | + |  |  | site B | + |  |  | not significantly affected | Kd (Tlp10^LBD N120A; [10]): 17.9 ± 3.7 µM; Kd (Tlp10^LBD wild type [2]; [11]): 11.1 ± 2 µM; Kd (Tlp10^LBD Y70A; [12]): 8.2 ± 3 µM; Kd (Tlp10^LBD N115A; [13]): 18.2 ± 1.9 µM; Kd (Tlp10^LBD H193A; [14]): 9.8 ± 0.95 µM
3 | CC[C@H](C)[C@H](N)C(=O)O [isoleucine] |  | 51.2 ± 1.2 | 37.9 ± 7 | 37.9 ± 7 | + | 28.1 ± 6 | 48.1 ± 5 | site A | + | 30.8 ± 7 | attractants |  | Tlp10-mediated chemotactic response type (C. jejuni 11168-O [6]): chemoattractant response
4 | O=C(O)CCC(=O)C(=O)O [α-ketoglutarate] |  |  |  |  | + |  |  | site A |  |  |  | not significantly affected | Kd (Tlp10^LBD N120A; [10]): 580 ± 43 µM; Kd (Tlp10^LBD wild type [2]; wild-type Tlp10^LBD, mean ± SD): 403 ± 13 µM; Kd (Tlp10^LBD wild type [2]; [11]): 403 ± 13 µM; Kd (Tlp10^LBD Y70A; [12]): 385 ± 40 µM; Kd (Tlp10^LBD N115A; [13]): 630 ± 27 µM; Kd (Tlp10^LBD H193A; [14]): 370 ± 63 µM
5 | N=C(N)NCCC[C@H](N)C(=O)O [arginine] |  | 50.1 ± 8 | 27.9 ± 3 | 27.9 ± 3 | + | 19.1 ± 12 | 41.9 ± 12 | site A | + | 29 ± 8 | repellent response | increase in migration | Tlp10-mediated chemotactic response type (C. jejuni 11168-O [6]): chemorepellent response
6 | CC(=O)N[C@@H](C=O)[C@@H](O[C@@H]1O[C@H](CO)[C@H](O)[C@H](O)[C@H]1O)[C@H](O[C@@H]1O[C@@H](C)[C@@H](O)[C@@H](O)[C@@H]1O)[C@H](O)CO [Lewis^a antigen] |  |  |  |  |  |  |  |  |  |  |  |  | interaction of Tlp10^LBD with complex glycans (Tlp10^LBD): interacted
7 | CC(=O)N[C@H]1[C@H]([C@H](O)[C@H](O)CO)OC(O)(C(=O)O)C[C@@H]1O (stereo partly shown) [sialic acid] | No significant differences | 37.1 ± 6 | 29.3 ± 6.9 | 29.3 ± 6.9 | + | 24.1 ± 7 | 34.9 ± 13 | site B | + | 20.4 ± 9 |  |  | 
8 | Fucα1–2Galβ1–3GalNAcβ1–4(Neu5Acα2–3) Galβ1–4Glc [human ganglioside GM1] |  |  |  |  |  |  |  |  |  |  |  |  | interaction of Tlp10^LBD with complex glycans (Tlp10^LBD): interacted
9 | Cc1ncc(C[n+]2csc(CCO)c2C)c(N)n1 [thiamine] |  | 58.3 ± 9 | 59.4 ± 13 | 59.4 ± 13 | + | 62 ± 17 | 49.2 ± 10 | both site A and site B with a preference for site B | + | 50.6 ± 6 | repellent response | increase in migration | 
10 | O=C[C@H](O)[C@@H](O)[C@@H](O)[C@H](O)CO [galactose] | increased |  |  |  | + |  |  | site B | + |  | repellent | One-log increase in migration | Tlp10-mediated chemotactic response type (C. jejuni 11168-O [1]): repellent response; effect on adherence to all cell lines tested [4]: suppressed the adherence; reduction of biofilm formation compared to untreated cells (C. jejuni 11168-O [7]; wild-type C. jejuni 11168-O): up to 46%; change in biofilm formation (C. jejuni 11168-O [7]; Δtlp10^LBD mutant): no significant change
11 | c1ncc2nc[nH]c2n1 [purine] |  | 34 ± 3 | 21 ± 6 | 21 ± 6 | + | 16 ± 1 | 29 ± 8 | site A | + | 19 ± 2 |  | not significantly affected | 
12 | OC[C@H]1OC(O)[C@@H](O)[C@@H](O)[C@@H]1O (stereo partly shown) [mannose] | decreased | 46.4 ± 12 | 39.6 ± 9 | 39.6 ± 9 | + | 43.3 ± 3 | 52.1 ± 10 | site B | + | 32.1 ± 12 | attractants |  | Tlp10-mediated chemotactic response type (C. jejuni 11168-O [1]): attractant response
13 | N[C@@H](CC(=O)O)C(=O)O [aspartate] |  | 48 ± 7 | 32.3 ± 10 | 32.3 ± 10 | + | 38.9 ± 11 | 29.5 ± 8 | both site A and site B with a preference for site B | + | 30.9 ± 9 | attractants |  | 
14 | O=C(O)CC(O)C(=O)O (stereo not shown) [malate] |  | 215 ± 31 | 168 ± 19 | 168 ± 19 | + | 184 ± 14 | 176 ± 10 | site B |  | 161 ± 23 | attractants |  | 
15 | fumarate |  |  |  |  | + |  |  | site A | + |  | attractants |  | Kd (Tlp10^LBD N120A; [10]): 317 ± 34 µM; Kd (Tlp10^LBD wild type [2]; wild-type Tlp10^LBD, mean ± SD): 282 ± 68 µM; Kd (Tlp10^LBD wild type [2]; [11]): 282 ± 68 µM; Kd (Tlp10^LBD Y70A; [12]): 185 ± 25 µM; Kd (Tlp10^LBD N115A; [13]): 242 ± 30 µM; Kd (Tlp10^LBD H193A; [14]): 213 ± 59 µM
